Test results reported in ChEMBL document CHEMBL4627381, “Licochalcone A Selectively Resensitizes ABCG2-Overexpressing Multidrug-Resistant Cancer Cells to Chemotherapeutic Drugs” (J Nat Prod, 2020).

Columns and labels:
[1] = molecular target: T1, Broad substrate specificity ATP-binding cassette transporter ABCG2 (Homo sapiens, UniProt Q9UNQ0); experiment: Reversal of human ABCG2-mediated multidrug resistance in HEK293/R482 cells assessed as fold-change in topotecan IC50 at 3 uM after 72 hrs by CCK8 relative to topotecan IC50; format: cell-based
T1 sequence (Q9UNQ0 whole entry): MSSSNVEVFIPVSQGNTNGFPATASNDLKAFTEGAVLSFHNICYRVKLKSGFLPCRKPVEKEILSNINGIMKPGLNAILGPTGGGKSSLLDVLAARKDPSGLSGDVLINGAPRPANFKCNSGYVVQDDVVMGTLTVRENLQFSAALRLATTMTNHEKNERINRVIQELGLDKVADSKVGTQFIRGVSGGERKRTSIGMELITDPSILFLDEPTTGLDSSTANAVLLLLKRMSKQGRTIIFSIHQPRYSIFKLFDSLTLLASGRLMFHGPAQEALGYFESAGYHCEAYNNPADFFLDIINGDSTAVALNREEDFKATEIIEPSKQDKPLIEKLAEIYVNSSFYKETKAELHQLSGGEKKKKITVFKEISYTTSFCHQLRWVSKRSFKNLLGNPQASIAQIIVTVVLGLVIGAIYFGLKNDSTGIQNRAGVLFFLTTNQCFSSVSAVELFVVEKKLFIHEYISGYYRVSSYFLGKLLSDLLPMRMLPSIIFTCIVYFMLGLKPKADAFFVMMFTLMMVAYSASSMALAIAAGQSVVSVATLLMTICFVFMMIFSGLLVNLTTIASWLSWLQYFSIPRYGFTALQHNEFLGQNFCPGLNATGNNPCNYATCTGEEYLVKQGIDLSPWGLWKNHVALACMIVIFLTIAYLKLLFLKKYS
How it was run: (§1)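 Cells were seeded at 5000/well for 24 h, then given colchicine, etoposide, mitoxantrone or topotecan ± non-toxic modulator (0.5–3.0 μM) for 72 h, with DMSO up to 0.5%. IC50 came from fitted curves (mean ± SD, three experiments). Fold-reversal = IC50 without modulator ÷ IC50 with modulator.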

[2] = test system: HEK293; experiment: Effect on etoposide-induced cytotoxicity against HEK293 cells assessed as fold change in etoposide IC50 at 3 uM after 72 hrs by CCK8 assay relative to etoposide IC50; format: cell-based; details: human, hek293, 72 h
How it was run: (§2)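 Reversal assay in parental pcDNA-HEK293 and transfected HEK293 lines (ABCB1 for colchicine, ABCC1 for etoposide, ABCG2 for mitoxantrone/topotecan). Substrate drug series was given with or without nontoxic modulator (0.5, 1.0, 2.0 or 3.0 μM) for 72 h, with a CCK-8 read-out. Fold-reversal is substrate IC50 without modulator divided by IC50 with modulator. Three independent experiments.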

[3] = test system: S1; experiment: Induction of apoptosis in human S1 cells assessed as late apoptotic cells at 10 uM incubated for 48 hrs by annexin V/propidium iodide staining based flow cytometry (reference value: 3.6%); format: functional
How it was run: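 S1 cells were exposed for 48 h to DMSO, 10 μM compound, 5 μM topotecan, or 5 μM topotecan plus 10 μM compound. They were then stained with 1.25 μg/mL annexin V–FITC and 0.1 mg/mL PI for 15 min at room temperature. 10000 cells per sample were analysed by flow cytometry; three independent experiments.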

[4] = test system: LS180; experiment: Upregulation of ABCG2 mRNA expression in human LS180 cells at 1 uM by […] relative to control; format: functional
[5] = test system: HEK293; experiment: Effect on Colchicine-induced cytotoxicity against HEK293 cells assessed as fold change in colchicine IC50 at 3 uM after 72 hrs by CCK8 assay relative to colchicine IC50; format: cell-based; details: human, hek293, 72 h; how it was run: as §2
[6] = test system: HEK293; experiment: Effect on mitoxantrone-induced cytotoxicity against HEK293 cells assessed as fold change in mitoxantrone IC50 at 1 uM after 72 hrs by CCK8 assay relative to mitoxantrone IC50; format: cell-based; details: human, hek293, 72 h; how it was run: as §2
[7] = molecular target: Multidrug resistance-associated protein 1 (Homo sapiens, UniProt P33527); experiment: Reversal of human ABCC1-mediated multidrug resistance in HEK293/MRP1 cells assessed as fold-change in etoposide IC50 at 1 uM after 72 hrs by CCK8 relative to etoposide IC50; format: cell-based; how it was run: as §1
[8] = molecular target: T2, ABCG2 (Homo sapiens, UniProt Q9UNQ0); experiment: Modulation of ABCG2 (unknown origin) expressed in High Five insect cell vesicle membrane assessed as maximal stimulation of ATPase activity after 20 mins by colorimetric assay relative to baseline; details: membrane vesicles of High Five insect cells expressing ABCG2, read-out: Activity
T2 sequence (Q9UNQ0 whole entry): T1 sequence (Q9UNQ0 whole entry)
How it was run: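 Membrane vesicles from ABCG2-expressing High Five cells were incubated with LCA (0–390 μM) at 37 °C for 20 min in 50 mM MES-Tris pH 6.8 with ouabain, DTT, NaN3, EGTA and KCl, ±0.3 mM vanadate. Liberated Pi was read by molybdate/ascorbate colorimetry at 880 nm. Vi-sensitive activity = activity minus activity with vanadate; mean ± SD of three experiments.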

[9] = molecular target: T3, ATP-dependent translocase ABCB1 (Homo sapiens, UniProt P08183); experiment: Reversal of human ABCB1-mediated multidrug resistance in HEK293/MDR19 cells assessed as fold change in colchicine IC50 at 2 uM after 72 hrs by CCK8 relative to colchicine IC50; format: cell-based; how it was run: as §1
[10] = molecular target: T1, Broad substrate specificity ATP-binding cassette transporter ABCG2; experiment: Reversal of ABCG2 (unknown origin)-mediated multidrug resistance in human S1-M1-80 cells assessed as fold-change in topotecan IC50 at 0.5 uM after 72 hrs by MTT assay relative to topotecan IC50; format: cell-based; details: s1-m1-80, 72 h
How it was run: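 MTT readout in S1-M1-80 colon cancer cells (mitoxantrone-selected, held in 80 μM mitoxantrone, then drug-free 7 days before assay). Cells were seeded at 5000/well for 24 h, then given increasing mitoxantrone or topotecan with DMSO or non-toxic modulator for 72 h at 37 °C. IC50 came from fitted dose-response curves (at least three independent experiments). Fold-reversal = IC50 without modulator ÷ IC50 with modulator.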

[11] = test system: S1; experiment: Induction of apoptosis in human S1 cells assessed as viable cells at 10 uM incubated for 48 hrs by annexin V/propidium iodide staining based flow cytometry (reference value: 94.1%); format: functional; details: S1, 48 h, read-out: Activity
[12] = test system: HEK293; experiment: Effect on topotecan-induced cytotoxicity against HEK293 cells assessed as fold change in topotecan IC50 at 2 uM after 72 hrs by CCK8 assay relative to topotecan IC50; format: cell-based; details: human, hek293, 72 h; how it was run: as §2
[13] = molecular target: T3, ATP-dependent translocase ABCB1; experiment: Reversal of human ABCB1-mediated multidrug resistance in HEK293/MDR19 cells assessed as fold change in colchicine IC50 at 1 uM after 72 hrs by CCK8 relative to colchicine IC50; format: cell-based; how it was run: as §1
[14] = molecular target: T1, Broad substrate specificity ATP-binding cassette transporter ABCG2; experiment: Reversal of human ABCG2-mediated multidrug resistance in HEK293/R482 cells assessed as fold change in mitoxantrone IC50 at 1 uM after 72 hrs by CCK8 assay relative to mitoxantrone IC50; format: cell-based; how it was run: as §1
[15] = test system: HEK293; experiment: Effect on Colchicine-induced cytotoxicity against HEK293 cells assessed as fold change in colchicine IC50 at 2 uM after 72 hrs by CCK8 assay relative to colchicine IC50; format: cell-based; details: human, hek293, 72 h; how it was run: as §2
[16] = test system: S1-M1-80; experiment: Induction of apoptosis in human S1-M1-80 cells harboring ABCG2 (unknown origin) assessed as viable cells at 10 uM incubated for 48 hrs by annexin V/propidium iodide staining based flow cytometry (reference value: 93.9%); format: functional; details: S1-M1-80, 48 h, read-out: Activity

T3 sequence (P08183 whole entry): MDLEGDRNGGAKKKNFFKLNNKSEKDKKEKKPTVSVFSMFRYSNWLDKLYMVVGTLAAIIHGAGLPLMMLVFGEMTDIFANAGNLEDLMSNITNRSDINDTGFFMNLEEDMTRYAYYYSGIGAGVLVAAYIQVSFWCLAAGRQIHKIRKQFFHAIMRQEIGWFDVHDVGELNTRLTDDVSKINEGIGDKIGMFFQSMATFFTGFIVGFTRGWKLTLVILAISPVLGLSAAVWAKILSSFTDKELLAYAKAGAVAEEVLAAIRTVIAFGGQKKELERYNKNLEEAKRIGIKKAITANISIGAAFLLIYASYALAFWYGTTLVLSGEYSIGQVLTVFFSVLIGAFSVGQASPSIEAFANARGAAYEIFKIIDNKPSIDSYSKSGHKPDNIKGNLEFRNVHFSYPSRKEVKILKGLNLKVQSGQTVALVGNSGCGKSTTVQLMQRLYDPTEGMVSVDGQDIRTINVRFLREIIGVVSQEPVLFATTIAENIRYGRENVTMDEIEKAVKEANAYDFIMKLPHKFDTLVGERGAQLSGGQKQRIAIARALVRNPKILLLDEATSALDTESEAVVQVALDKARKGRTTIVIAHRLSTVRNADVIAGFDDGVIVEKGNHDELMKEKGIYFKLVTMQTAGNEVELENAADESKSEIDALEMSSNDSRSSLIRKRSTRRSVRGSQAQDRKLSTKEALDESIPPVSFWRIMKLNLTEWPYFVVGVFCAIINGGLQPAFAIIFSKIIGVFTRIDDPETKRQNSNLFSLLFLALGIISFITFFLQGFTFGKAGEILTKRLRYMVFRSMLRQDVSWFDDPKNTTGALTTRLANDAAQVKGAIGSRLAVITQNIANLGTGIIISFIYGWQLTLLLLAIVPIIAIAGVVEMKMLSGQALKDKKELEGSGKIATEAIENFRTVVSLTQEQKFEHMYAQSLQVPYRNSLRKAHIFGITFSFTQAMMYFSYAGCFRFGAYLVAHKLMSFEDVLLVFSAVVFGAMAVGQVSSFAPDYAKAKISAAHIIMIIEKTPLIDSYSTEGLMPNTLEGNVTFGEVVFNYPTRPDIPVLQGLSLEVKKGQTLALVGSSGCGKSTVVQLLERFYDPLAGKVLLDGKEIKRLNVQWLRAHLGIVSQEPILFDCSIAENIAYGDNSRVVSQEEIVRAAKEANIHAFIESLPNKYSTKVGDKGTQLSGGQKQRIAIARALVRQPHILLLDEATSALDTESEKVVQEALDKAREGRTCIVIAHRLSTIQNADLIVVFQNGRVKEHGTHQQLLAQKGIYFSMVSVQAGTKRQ
Multidrug resistance-associated protein 1, sequence (P33527 whole entry): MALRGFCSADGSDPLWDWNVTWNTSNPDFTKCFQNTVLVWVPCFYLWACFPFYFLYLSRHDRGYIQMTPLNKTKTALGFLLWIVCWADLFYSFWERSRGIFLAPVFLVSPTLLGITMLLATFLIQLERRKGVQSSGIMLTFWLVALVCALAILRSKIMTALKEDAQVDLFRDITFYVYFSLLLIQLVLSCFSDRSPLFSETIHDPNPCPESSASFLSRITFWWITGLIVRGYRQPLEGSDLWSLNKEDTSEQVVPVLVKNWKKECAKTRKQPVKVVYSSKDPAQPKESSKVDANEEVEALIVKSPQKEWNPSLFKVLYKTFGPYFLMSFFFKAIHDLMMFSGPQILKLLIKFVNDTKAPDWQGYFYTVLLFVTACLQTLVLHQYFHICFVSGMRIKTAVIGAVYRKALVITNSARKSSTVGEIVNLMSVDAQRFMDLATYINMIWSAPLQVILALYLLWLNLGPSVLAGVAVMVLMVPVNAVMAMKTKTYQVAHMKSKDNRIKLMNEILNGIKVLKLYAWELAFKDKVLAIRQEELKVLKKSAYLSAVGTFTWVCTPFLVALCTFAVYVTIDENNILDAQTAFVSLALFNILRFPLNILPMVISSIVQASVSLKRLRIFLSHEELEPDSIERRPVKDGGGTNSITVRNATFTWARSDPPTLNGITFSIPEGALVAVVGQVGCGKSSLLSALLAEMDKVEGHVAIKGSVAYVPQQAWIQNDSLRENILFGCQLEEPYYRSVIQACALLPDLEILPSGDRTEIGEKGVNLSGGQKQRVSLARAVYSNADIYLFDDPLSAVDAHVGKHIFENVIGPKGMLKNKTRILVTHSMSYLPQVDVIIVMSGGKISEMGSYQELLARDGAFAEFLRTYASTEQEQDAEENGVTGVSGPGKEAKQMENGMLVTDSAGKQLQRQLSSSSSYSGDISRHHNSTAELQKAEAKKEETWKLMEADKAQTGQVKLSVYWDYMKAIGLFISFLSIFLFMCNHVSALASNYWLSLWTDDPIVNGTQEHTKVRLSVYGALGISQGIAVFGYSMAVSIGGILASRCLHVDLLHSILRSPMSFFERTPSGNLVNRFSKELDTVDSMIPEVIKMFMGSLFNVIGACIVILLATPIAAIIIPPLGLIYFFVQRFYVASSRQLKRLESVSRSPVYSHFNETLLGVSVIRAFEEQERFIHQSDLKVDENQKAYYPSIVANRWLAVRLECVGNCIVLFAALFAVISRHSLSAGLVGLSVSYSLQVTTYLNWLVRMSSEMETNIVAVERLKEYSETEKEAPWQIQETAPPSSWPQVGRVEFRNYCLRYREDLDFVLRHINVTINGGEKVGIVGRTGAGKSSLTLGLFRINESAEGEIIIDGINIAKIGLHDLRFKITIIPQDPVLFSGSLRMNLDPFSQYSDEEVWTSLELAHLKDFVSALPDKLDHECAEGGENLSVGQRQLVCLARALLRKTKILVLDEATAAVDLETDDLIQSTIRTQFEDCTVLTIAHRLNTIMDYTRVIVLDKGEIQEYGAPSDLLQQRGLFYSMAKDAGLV

fold change (FC) [1]: 4.7
fold change (FC) [7]: 1.3
Emax at 20 min [8]: 150%
fold change (FC) [9]: 0.8
fold change (FC) [10]: 9.8
fold change (FC) [13]: 0.8
SMILES: C=CC(C)(C)c1cc(/C=C/C(=O)c2ccc(O)cc2)c(OC)cc1O [LICOAGROCHACONE A]
fold change (FC) [2]: 0.8
Activity [3]: 2.7%
fold change (FC) [4]: 2 - 6
fold change (FC) [5]: 0.9
fold change (FC) [6]: 1
viability at 10 µM [11]: 95.4%
fold change (FC) [12]: 1
fold change (FC) [14]: 7.1
fold change (FC) [15]: 0.9
viability at 10 µM [16]: 94.4%
